Molecules are shown by their SMILES. Calls of active or inactive are those of the source. The calls are words filed in the database; no cut-off is given here.

Results on 16 compounds are retold here after ChEMBL document CHEMBL2429762, “Structure-activity relationship study of indole-2-carboxamides identifies a potent allosteric modulator for the cannabinoid receptor 1 (CB1)” (J Med Chem, 2013).

In test [1] the target is Cannabinoid receptor 1 (Homo sapiens) (UniProt P21554). The test is described as follows: Positive allosteric modulation of CB1 receptor (unknown origin) expressed in HEK293 cell membranes assessed as stimulation of [3H]CP55,940 binding after 60 mins by liquid scintillation counting analysis. In a few lines: (§1)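 Nonspecific binding was taken with 1 μM unlabeled CP55,940. Samples were filtered on GF/C and counted by scintillation. Runs were in duplicate, ≥3 experiments. α and KB came from nonlinear regression to the allosteric ternary complex model, with [A] and KA fixed.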

Test [2] shares this target. The test is described as follows: Antagonist activity CB1 receptor (unknown origin) expressed in HEK293 cell membranes assessed as inhibition of CP55,940-induced [35S]GTPgammaS binding at 10 uM after 60 mins by liquid scintillation counting analysis relative to control. The class given is functional. In a few lines:
(§2)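 Wild-type CB1 HEK293 membranes (7.5 μg) were incubated 60 min at 30 °C in 50 mM Tris-HCl pH 7.4, 3 mM MgCl2, 0.2 mM EGTA, 100 mM NaCl, 0.1% BSA, 10 μM GDP and 0.1 nM [35S]GTPγS. CP55,940 was given at ≥9 concentrations (100 pM–100 μM), with or without modulator. Nonspecific binding was taken with 10 μM GTPγS. Samples were filtered and counted by scintillation. Runs were in duplicate, ≥3 experiments.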
(In general: GTPγS resists hydrolysis and so accumulates on activated G proteins.)

Test [3] shares this target. Put plainly: Antagonist activity CB1 receptor (unknown origin) expressed in HEK293 cell membranes assessed as inhibition of CP55,940-induced [35S]GTPgammaS binding at 3.2 uM after 60 mins by liquid scintillation counting analysis relative to control. It is filed as functional. In a few lines: as §2
Test [4] has the same target. Put plainly: Antagonist activity CB1 receptor (unknown origin) expressed in HEK293 cell membranes assessed as inhibition of CP55,940-induced [35S]GTPgammaS binding after 60 mins by liquid scintillation counting analysis. It is filed as functional. Put shortly: as §2
Test [5] has the same target. The test is described as follows: Allosteric modulation of CB1 receptor (unknown origin) expressed in HEK293 cell membranes assessed as stimulation of [3H]CP55,940 binding up to 32 uM after 60 mins by liquid scintillation counting analysis. In a few lines: as §1
The target is the same in test [6]. The test is described as follows: Antagonist activity CB1 receptor (unknown origin) expressed in HEK293 cell membranes assessed as inhibition of [35S]GTPgammaS binding at 10 uM after 60 mins by liquid scintillation counting analysis. The class given is functional. Put shortly:
(§3)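 Basal [35S]GTPγS binding was measured with no orthosteric agonist on wild-type CB1 HEK293 membranes (7.5 μg), 60 min at 30 °C. Buffer was Tris pH 7.4 with MgCl2, EGTA, NaCl and BSA, plus 5 μM GDP and 0.1 nM [35S]GTPγS, and modulator added. Nonspecific binding was taken with 10 μM GTPγS. Mock-transfected membranes gave the non-CB1 binding. Samples were filtered and counted by scintillation. Runs were in duplicate, ≥3 experiments; one-way ANOVA with Bonferroni test was applied.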

Test [7] shares this target. Put plainly: Antagonist activity CB1 receptor (unknown origin) expressed in HEK293 cell membranes assessed as inhibition of [35S]GTPgammaS binding after 60 mins by liquid scintillation counting analysis. It is filed as functional. Put shortly: as §3
Test [8] shares this target. The test is described as follows: Antagonist activity CB1 receptor (unknown origin) expressed in HEK293 cell membranes assessed as inhibition of CP55,940-induced [35S]GTPgammaS binding at 1 uM after 60 mins by liquid scintillation counting analysis relative to control. The class given is functional. In a few lines:
as §2

Test [9] has the same target. The test is described as follows: Antagonist activity CB1 receptor (unknown origin) expressed in HEK293 cell membranes assessed as inhibition of CP55,940-induced [35S]GTPgammaS binding at 0.1 uM after 60 mins by liquid scintillation counting analysis (reference value: […] +/- […] fmol/mg). The class given is functional.

Cannabinoid receptor 1 (Homo sapiens), sequence (P21554 whole entry): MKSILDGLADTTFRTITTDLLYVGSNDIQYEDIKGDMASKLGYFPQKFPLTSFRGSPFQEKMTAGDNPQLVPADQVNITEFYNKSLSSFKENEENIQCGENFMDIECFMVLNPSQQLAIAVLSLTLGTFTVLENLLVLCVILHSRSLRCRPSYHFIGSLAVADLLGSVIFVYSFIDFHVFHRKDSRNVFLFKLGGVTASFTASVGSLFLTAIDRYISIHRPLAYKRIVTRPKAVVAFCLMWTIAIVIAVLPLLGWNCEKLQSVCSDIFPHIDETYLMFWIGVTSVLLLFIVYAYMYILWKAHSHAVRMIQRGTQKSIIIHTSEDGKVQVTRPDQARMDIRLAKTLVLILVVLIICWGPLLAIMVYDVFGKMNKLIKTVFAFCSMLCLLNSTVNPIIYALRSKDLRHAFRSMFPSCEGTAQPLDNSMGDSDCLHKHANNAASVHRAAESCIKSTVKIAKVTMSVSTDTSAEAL

For `CCc1c(C(=O)NCCc2ccc(N3CCCCC3)cc2)oc2ccc(Cl)cc12`, the Kb in test [1] is 2590 nM. In addition, in test [2], the inhibition entry was “Active”. Moreover, in [3], the Emax stood at 59.5 fmol/mg. In addition, in test [4], the inhibition entry is “Dose-dependent effect”.

Regarding `O=C(NCCc1ccc(N2CCCCC2)cc1)c1[nH]c2ccc(Cl)cc2c1-c1ccccc1`, the outcome in test [5] was inactive.

Take `CCCCCCCc1c(C(=O)NCCc2ccc(N3CCCCC3)cc2)[nH]c2ccc(Cl)cc12`: the Kb in test [1] came to 651 nM.

Take `O=C(NCCc1ccc(N2CCCCC2)cc1)c1[nH]c2ccc(Cl)cc2c1CC1CCCCC1`: the Kb in [1] is 2410 nM.

Consider `CCCCCCCCCc1c(C(=O)NCCc2ccc(N3CCCCC3)cc2)[nH]c2ccc(Cl)cc12`, for which the Kb in test [1] worked out at 260 nM. In addition, the inhibition entry in test [2] is “Active”. The Emax in [3] came to 61.4 fmol/mg. The inhibition entry in [4] was “Dose-dependent effect”.

`O=C(NCCc1ccc(N2CCCCC2)cc1)c1cc2cc(Cl)ccc2o1`: in test [5], the outcome was inactive.

For the compound `CCCCCc1c(C(=O)NCCc2ccc(N(C)C)cc2)[nH]c2ccc(Cl)cc12`, the Kb in test [1] is 167 nM. In addition, in [6], the inhibition result is “Active”. The inhibition entry in test [7] and in test [4] was “Dose-dependent effect” in each case. Further, the results for the Emax in test [8] and in test [9] were 36 fmol/mg and 53.4 fmol/mg, respectively.

Consider `CCc1c(C(=O)NCCc2ccc(N3CCCCC3)cc2)[nH]c2ccc(Cl)cc12`, for which, in [1], the Kb worked out at 217 nM.

As for `CCCCCc1c(C(=O)NCCc2ccc(N3CCOCC3)cc2)[nH]c2ccc(Cl)cc12`, the Kb in test [1] amounted to 508 nM. Besides, the inhibition entry in test [2] is “Active”. In test [3], the Emax worked out at 58.2 fmol/mg. Besides, in test [4], the inhibition result is “Dose-dependent effect”.

For `CN(C)c1ccc(CCNC(=O)c2cc3cc(Cl)ccc3o2)cc1`, in test [5], the result was inactive.

In the case of `O=C(NCCc1ccc(N2CCCCC2)cc1)c1[nH]c2ccc(Cl)cc2c1Cc1ccccc1`, the Kb in [1] is 1070 nM.

In the case of `CCc1c(C(=O)NCCc2ccc(N(C)C)cc2)[nH]c2ccc(Cl)cc12`, in test [1], the Kb was found to be 207 nM.

On to `CCc1c(C(=O)NCCc2ccc(N(C)C)cc2)oc2ccc(Cl)cc12`, for which the Kb in test [1] is 627 nM.

With `CCCCCc1c(C(=O)NC(CO)Cc2ccc(N(C)C)cc2)[nH]c2ccc(Cl)cc12` (stereo not given), the Kb in [1] was 1020 nM.

For the compound `CCCCCc1c(C(=O)NCc2ccc(N3CCCCC3)cc2)[nH]c2ccc(Cl)cc12`, the outcome in [5] was inactive.

On to `CCCCCc1c(C(=O)NCCc2ccc(Oc3ccccc3)cc2)[nH]c2ccc(Cl)cc12`, for which, in test [1], the Kb was found to be 2340 nM.
